Results taken from paper PMC7717620 (Nucleosides, nucleotides & nucleic acids, 2019).
“Also recorded” adds a separate entry of the source.

How the values were obtained:
[1] = system: primary mouse hepatocytes; assay: intracellular metabolism in primary mouse hepatocytes; assay type: in vitro ADME; details: 50 μM, 4 h
[2] = system: primary human hepatocytes; assay: intracellular metabolism in primary human hepatocytes; assay type: in vitro ADME; details: 50 μM, 4 h
[3] = system: HCV genotype 1 b RNA replication; assay: subgenomic HCV replicon system, inhibition of HCV RNA replication in Huh-7 cells; assay type: cell-based, hepatitis C virus; details: HCV genotype 1 b subgenomic replicon
Outline: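 HCV genotype 1b subgenomic replicon in Huh-7 cells. HCV RNA and cellular ribosomal RNA were extracted and amplified, so replication and cytotoxicity were read in the same cells.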

human cardiomyocytes [4] = assay: cellular accumulation and metabolism in human cardiomyocytes; assay type: in vitro ADME; details: 10 μM
primary rat hepatocytes = assay: intracellular metabolism in primary rat hepatocytes; assay type: in vitro ADME; details: 50 μM, 4 h
[5] = system: primary monkey hepatocytes; assay: intracellular metabolism in primary monkey hepatocytes; assay type: in vitro ADME; details: 50 μM, 4 h
primary dog hepatocytes = assay: intracellular metabolism in primary dog hepatocytes; assay type: in vitro ADME; details: 50 μM, 4 h
Huh-7 cells = assay: intracellular metabolism in Huh-7 cells; assay type: in vitro ADME, human; details: Huh-7, 50 μM, 4 h
human cardiomyocytes [6] = assay: recording of human cardiomyocyte beating patterns; assay type: cell-based; details: for change in beating rate or rhythm of cardiomyocytes (observation): up to 48 h
HepG2 cells = assay: intracellular metabolism in HepG2 cells; assay type: in vitro ADME, human; details: HepG2, 50 μM, 4 h
patients = details: of the 34 patients treated, phase IIb; cited from earlier work
monkey heart and kidney = details: three weeks post a three-week dosing (week 6); cited from earlier work
[7] = all three concentrations (2, 10 and 50 μM)

CC(C)(CO)C(=O)SCCOP(=O)(NCc1ccccc1)OC[C@H]1O[C@@H](n2cnc3c(=O)[nH]c(N)nc32)[C@](C)(O)[C@@H]1O (mixture of isomers) [IDX-184, S-(2-(((((2R,3R,4R,5R)-5-(2-Amino-6-oxo-1,6-dihydro-9H-purin-9-yl)-3,4-dihydroxy-4-methyltetrahydrofuran-2-yl)methoxy)(benzylamino)phosphoryl)oxy)ethyl) 3-hydroxy-2,2-dimethylpropanethioate]
Intracellular concentration: Prodrugs [1]: 220 ± 3 pmol/10^6 cells | Intracellular concentration: Prodrugs [2]: 160 ± 18 pmol/10^6 cells | Replicon Huh-7 EC50 [3]: sub-micromolar | Intracellular concentration in human cardiomyocytes: Prodrugs (human cardiomyocytes [4]; 4 h): 21 ± 1 pmol/10^6 cells | Intracellular concentration in human cardiomyocytes: Prodrugs (human cardiomyocytes [4]; 8 h): 9.8 ± 1.4 pmol/10^6 cells | intact prodrug level, times lower than BMS-986094 (human cardiomyocytes [4]; human cardiomyocytes, 8 h): 83 times | Intracellular concentration: Prodrugs (primary rat hepatocytes): 1,100 ± 471 pmol/10^6 cells | Intracellular concentration: Prodrugs [5]: 75 ± 3 pmol/10^6 cells | Intracellular concentration: Prodrugs (primary dog hepatocytes): 110 ± 2 pmol/10^6 cells | Intracellular concentration: Prodrugs (Huh-7 cells): 11 ± 1 pmol/10^6 cells | Beating rate of human cardiomyocytes (human cardiomyocytes [6]; 2 μM, 2 h): 32.0 ± 0 beats/minute | Beating rate of human cardiomyocytes (human cardiomyocytes [6]; 2 μM, 4 h): 31.5 ± 0.7 beats/minute | Beating rate of human cardiomyocytes (human cardiomyocytes [6]; 2 μM, 8 h): 37.0 ± 1.4 beats/minute | Beating rate of human cardiomyocytes (human cardiomyocytes [6]; 2 μM, 12 h): 36.0 ± 1.4 beats/minute | Beating rate of human cardiomyocytes (human cardiomyocytes [6]; 2 μM, 24 h): 32.5 ± 0.7 beats/minute | Beating rate of human cardiomyocytes (human cardiomyocytes [6]; 2 μM, 48 h): 24.0 ± 1.4 beats/minute | Beating rate of human cardiomyocytes (human cardiomyocytes [6]; 10 μM, 2 h): 30.0 ± 1.4 beats/minute | Beating rate of human cardiomyocytes (human cardiomyocytes [6]; 10 μM, 4 h): 30.0 ± 0 beats/minute | Beating rate of human cardiomyocytes (human cardiomyocytes [6]; 10 μM, 8 h): 34.0 ± 0 beats/minute | Beating rate of human cardiomyocytes (human cardiomyocytes [6]; 10 μM, 12 h): 34.0 ± 1.4 beats/minute | Beating rate of human cardiomyocytes (human cardiomyocytes [6]; 10 μM, 24 h): 31.0 ± 1.4 beats/minute | Beating rate of human cardiomyocytes (human cardiomyocytes [6]; 10 μM, 48 h): 25.0 ± 1.4 beats/minute | Beating rate of human cardiomyocytes (human cardiomyocytes [6]; 50 μM, 2 h): 33.0 ± 0 beats/minute | Beating rate of human cardiomyocytes (human cardiomyocytes [6]; 50 μM, 4 h): 31.5 ± 0.7 beats/minute | Beating rate of human cardiomyocytes (human cardiomyocytes [6]; 50 μM, 8 h): 34.5 ± 0.7 beats/minute | Beating rate of human cardiomyocytes (human cardiomyocytes [6]; 50 μM, 12 h): 34.5 ± 0.7 beats/minute | Beating rate of human cardiomyocytes (human cardiomyocytes [6]; 50 μM, 24 h): 34.5 ± 4.9 beats/minute | Beating rate of human cardiomyocytes (human cardiomyocytes [6]; 50 μM, 48 h): 27.5 ± 0.7 beats/minute | change in beating rate or rhythm of cardiomyocytes (observation) (human cardiomyocytes [6]; [7]): no obvious beating rate change; also recorded: no apparent change in beating; also recorded: no apparent changes to beat rate or rhythm | Intracellular concentration: Prodrugs (HepG2 cells): 21 ± 1 pmol/10^6 cells

COc1nc(N)nc2c1ncn2[C@@H]1O[C@H](COP(=O)(N[C@@H](C)C(=O)OCC(C)(C)C)Oc2cccc3ccccc23)[C@@H](O)[C@@]1(C)O (stereo partly drawn) [BMS-986094, Neopentyl ((((2R,3R,4R,5R)-5-(2-amino-6-methoxy-9H-purin-9-yl)-3,4-dihydroxy-4-methyltetrahydrofuran-2-yl)methoxy)(naphthalen-1-yloxy)phosphoryl)-L-alaninate]
Intracellular concentration: NTP (triphosphate of N) [1]: undetectable and BLOQ | Intracellular concentration: Prodrugs [1]: 880 ± 135 pmol/10^6 cells | deaths (patients): one death | patients with some evidence of cardiac dysfunction (patients): 14 | Intracellular concentration: Prodrugs [2]: 4,100 ± 569 pmol/10^6 cells | Intracellular concentration in human cardiomyocytes: NTP (triphosphate of N) (human cardiomyocytes [4]; 4 h): BLOQ | Intracellular concentration in human cardiomyocytes: Prodrugs (human cardiomyocytes [4]; 4 h): 800 ± 118 pmol/10^6 cells | Intracellular concentration in human cardiomyocytes: NTP (triphosphate of N) (human cardiomyocytes [4]; 8 h): BLOQ | Intracellular concentration in human cardiomyocytes: Prodrugs (human cardiomyocytes [4]; 8 h): 810 ± 80 pmol/10^6 cells | level of intact prodrug, fold higher than DAPN-PD (human cardiomyocytes [4]; human cardiomyocytes, 4 h): 11 fold | level of intact prodrug, fold higher than IDX-184 (human cardiomyocytes [4]; human cardiomyocytes, 4 h): 37 fold | Intracellular concentration: Prodrugs (primary rat hepatocytes): 52 pmol/10^6 cells | Intracellular concentration: Prodrugs [5]: 150 ± 19 pmol/10^6 cells | levels of 2’-C-Me-GTP in the heart and kidney (monkey heart and kidney): 2,610–4,280 ng/mL | Intracellular concentration: Prodrugs (primary dog hepatocytes): 2,200 ± 68 pmol/10^6 cells | Intracellular concentration: Prodrugs (Huh-7 cells): 2,900 ± 358 pmol/10^6 cells | parent prodrug level, times the level observed for DAPN-PD (Huh-7 cells): 17 times | parent prodrug level, times the level observed for IDX-184 (Huh-7 cells): 260 times | Beating rate of human cardiomyocytes (human cardiomyocytes [6]; 2 μM, 2 h): 31.0 ± 0 beats/minute | Beating rate of human cardiomyocytes (human cardiomyocytes [6]; 2 μM, 4 h): 30.5 ± 0.7 beats/minute | Beating rate of human cardiomyocytes (human cardiomyocytes [6]; 2 μM, 8 h): 34.5 ± 0.7 beats/minute | Beating rate of human cardiomyocytes (human cardiomyocytes [6]; 2 μM, 12 h): 36.0 ± 0 beats/minute | Beating rate of human cardiomyocytes (human cardiomyocytes [6]; 2 μM, 24 h): 32.5 ± 0.7 beats/minute | Beating rate of human cardiomyocytes (human cardiomyocytes [6]; 2 μM, 48 h): 26.5 ± 0.7 beats/minute | change in beating rate or rhythm of cardiomyocytes (observation) (human cardiomyocytes [6]; 2 μM): no clear change in beating rate or rhythm | Beating rate of human cardiomyocytes (human cardiomyocytes [6]; 10 μM, 2 h): 31.0 ± 0 beats/minute | Beating rate of human cardiomyocytes (human cardiomyocytes [6]; 10 μM, 4 h): 31.0 ± 0 beats/minute | Beating rate of human cardiomyocytes (human cardiomyocytes [6]; 10 μM, 8 h): 35.0 ± 0 beats/minute | Beating rate of human cardiomyocytes (human cardiomyocytes [6]; 10 μM, 12 h): 36.0 ± 0 beats/minute | Beating rate of human cardiomyocytes (human cardiomyocytes [6]; 10 μM, 24 h): 34.5 ± 0.7 beats/minute | Beating rate of human cardiomyocytes (human cardiomyocytes [6]; 10 μM, 48 h): 35.5 ± 2.1 beats/minute | change in beating rate or rhythm of cardiomyocytes (observation) (human cardiomyocytes [6]; 10 μM): changes to both beat rate and rhythm were noted; also recorded: higher beating rates were observed starting from 12 h | time until cardiomyocytes stopped beating (human cardiomyocytes [6]; 50 μM): ≤ 2 h | Beating rate of human cardiomyocytes (human cardiomyocytes [6]; 50 μM, 2 h): 0 ± 0 beats/minute | Beating rate of human cardiomyocytes (human cardiomyocytes [6]; 50 μM, 4 h): 0 ± 0 beats/minute | Beating rate of human cardiomyocytes (human cardiomyocytes [6]; 50 μM, 8 h): 0 ± 0 beats/minute | Beating rate of human cardiomyocytes (human cardiomyocytes [6]; 50 μM, 12 h): 32.0 beats/minute | Beating rate of human cardiomyocytes (human cardiomyocytes [6]; 50 μM, 24 h): 34.0 ± 0 beats/minute | Beating rate of human cardiomyocytes (human cardiomyocytes [6]; 50 μM, 48 h): 0 ± 0 beats/minute | rhythm of cardiomyocytes (observation) (human cardiomyocytes [6]; 50 μM, beating resumed briefly at 12 and 24 h): very unstable rhythm | Intracellular concentration: Prodrugs (HepG2 cells): 2,400 ± 9 pmol/10^6 cells | parent prodrug level, times the level observed for DAPN-PD (HepG2 cells): 6 times | parent prodrug level, times the level observed for IDX-184 (HepG2 cells): 110 times

CC(C)OC(=O)[C@H](C)N[P@](=O)(OC[C@H]1O[C@@H](n2ccc(=O)[nH]c2=O)[C@](C)(F)[C@@H]1O)Oc1ccccc1 [Sofosbuvir, sofosbuvir]
Intracellular concentration in human cardiomyocytes: Prodrugs (human cardiomyocytes [4]; 4 h): 56 ± 3 pmol/10^6 cells | Intracellular concentration in human cardiomyocytes: Prodrugs (human cardiomyocytes [4]; 8 h): 42 ± 4 pmol/10^6 cells | Beating rate of human cardiomyocytes (human cardiomyocytes [6]; 2 μM, 2 h): 36.5 ± 2.1 beats/minute | Beating rate of human cardiomyocytes (human cardiomyocytes [6]; 2 μM, 4 h): 35.0 ± 1.4 beats/minute | Beating rate of human cardiomyocytes (human cardiomyocytes [6]; 2 μM, 8 h): 38.5 ± 0.7 beats/minute | Beating rate of human cardiomyocytes (human cardiomyocytes [6]; 2 μM, 12 h): 36.5 ± 0.7 beats/minute | Beating rate of human cardiomyocytes (human cardiomyocytes [6]; 2 μM, 24 h): 33.0 ± 0 beats/minute | Beating rate of human cardiomyocytes (human cardiomyocytes [6]; 2 μM, 48 h): 25.5 ± 0.7 beats/minute | Beating rate of human cardiomyocytes (human cardiomyocytes [6]; 10 μM, 2 h): 34.0 ± 1.4 beats/minute | Beating rate of human cardiomyocytes (human cardiomyocytes [6]; 10 μM, 4 h): 33.0 ± 1.4 beats/minute | Beating rate of human cardiomyocytes (human cardiomyocytes [6]; 10 μM, 8 h): 35.0 ± 1.4 beats/minute | Beating rate of human cardiomyocytes (human cardiomyocytes [6]; 10 μM, 12 h): 33.5 ± 0.7 beats/minute | Beating rate of human cardiomyocytes (human cardiomyocytes [6]; 10 μM, 24 h): 30.0 ± 0 beats/minute | Beating rate of human cardiomyocytes (human cardiomyocytes [6]; 10 μM, 48 h): 23.0 ± 0 beats/minute | Beating rate of human cardiomyocytes (human cardiomyocytes [6]; 50 μM, 2 h): 32.5 ± 0.7 beats/minute | Beating rate of human cardiomyocytes (human cardiomyocytes [6]; 50 μM, 4 h): 32.0 ± 0 beats/minute | Beating rate of human cardiomyocytes (human cardiomyocytes [6]; 50 μM, 8 h): 34.5 ± 0.7 beats/minute | Beating rate of human cardiomyocytes (human cardiomyocytes [6]; 50 μM, 12 h): 33.0 ± 1.4 beats/minute | Beating rate of human cardiomyocytes (human cardiomyocytes [6]; 50 μM, 24 h): 29.5 ± 0.7 beats/minute | Beating rate of human cardiomyocytes (human cardiomyocytes [6]; 50 μM, 48 h): 23.5 ± 0.7 beats/minute | change in beating rate or rhythm of cardiomyocytes (observation) (human cardiomyocytes [6]; [7]): no apparent change in beating rate or rhythm
